Activity calls are given as the source filed them. No cut-off for these calls is given here.
Tests used:
SEM cells = assay: Antiproliferative activity against human SEM cells after 72 hrs by MTT assay; format: functional
In short: (§1)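 Compounds from 10 mM DMSO stocks. Cells seeded at 8 × 10^3 per well and held 18 h at 37 °C in humidified 5% CO2. Medium was then replaced with fresh medium holding graded compound concentrations, in triplicate, for 72 h at 37 °C. Viability was read by MTT. GI50 is the concentration giving 50% inhibition of proliferation. Mean ± SE of ≥3 independent dose-response experiments.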

MCF7 = assay: Antiproliferative activity against human MCF7 cells after 72 hrs by MTT assay; format: functional; details: MCF7, 72 h; in short: as §1
MV4-11 = assay: Antiproliferative activity against human MV4-11 cells after 72 hrs by MTT assay; format: functional; details: MV4-11, 72 h; in short: as §1
THP-1 = assay: Antiproliferative activity against human THP1 cells after 72 hrs by MTT assay; format: functional; details: THP-1, 72 h; in short: as §1
CCRF-CEM = assay: Antiproliferative activity against human CCRF-CEM cells after 72 hrs by MTT assay; format: functional; in short: as §1
RS4-11 = assay: Antiproliferative activity against human RS4:11 cells after 72 hrs by MTT assay; format: functional; details: RS4-11, 72 h; in short: as §1
Jurkat [1] = assay: Antiproliferative activity against human Jurkat cells after 72 hrs by MTT assay; format: functional; in short: as §1
HT-29 = assay: Antiproliferative activity against human HT-29 cells after 72 hrs by MTT assay; format: functional; details: HT-29, 72 h; in short: as §1
A549 = assay: Antiproliferative activity against human A549 cells after 72 hrs by MTT assay; format: functional; details: A549, 72 h; in short: as §1
HeLa [2] = assay: Antiproliferative activity against human HeLa cells after 72 hrs by MTT assay; format: functional; in short: as §1
HL-60 = assay: Antiproliferative activity against human HL60 cells after 72 hrs by MTT assay; format: functional; details: HL-60, 72 h; in short: as §1
[3] = Inhibition of bovine brain tubulin assembly preincubated for 20 mins followed by GTP addition by turbidometric method; parameters: species or system Bos taurus
In short: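 Varying compound concentrations pre-incubated with 10 μM bovine brain tubulin in glutamate buffer at 30 °C, then chilled to 0 °C. GTP added to 0.4 mM final, mixture warmed to 30 °C, turbidity followed at 350 nm.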

Bos taurus = species on record: Bos taurus; assay: Inhibition of [3H]colchicine binding to bovine brain tubulin at 5 uM relative to control
In short: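 Reaction mixtures held 1 μM tubulin, 5 μM [3H]colchicine and 5 μM test compound. Inhibition of bound radiolabel measured relative to control.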

[4] = Selectivity index, ratio of IC50 for phytohematoaglutinin-stimulated human PBL to GI50 for human Jurkat cells
In short: (§2)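 Ratio of two 72 h MTT viability values. Healthy-donor PBL were isolated on a density gradient, rested overnight, then seeded as non-adherent cells at 5 × 10^5 cells/mL with 2.5 μg/mL PHA and exposed to graded compound concentrations. Leukemia cells were grown in RPMI-1640 with 10% FBS, seeded at 8 × 10^3 cells/well, pre-incubated 18 h at 37 °C, and dosed in triplicate.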

HeLa [5] = assay: Cell cycle arrest in human HeLa cells assessed as accumulation at G2/M phase after 24 hrs by propidium iodide staining based flow cytometry; format: functional
In short: (§3)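 5 × 10^5 cells exposed to varying compound concentrations for 24 h. Cells collected, fixed in ice-cold 70% ethanol, and lysed in buffer with RNase A and 0.1% Triton X-100. PI-stained, then analysed by flow cytometry for phase distribution from DNA histograms. Mean of two independent experiments.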

Jurkat [6] = assay: Induction of ROS generation in human Jurkat cells at 10 to 100 nM after 24 to 48 hrs by H2-DCFDA staining based flow cytometry; format: functional, cell-based
In short: (§4)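 Cells exposed for 24 or 48 h at the indicated concentrations, then loaded with H2-DCFDA. ROS read as oxidised DCF fluorescence by flow cytometry. Mean ± SEM of three independent experiments.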

[7] = Selectivity index, ratio of IC50 for phytohematoaglutinin-stimulated human PBL to GI50 for human CCRF-CEM cells; in short: as §2
HeLa [8] = assay: Cell cycle arrest in human HeLa cells assessed as accumulation at G2/M phase at 100 nM after 24 hrs by propidium iodide staining based flow cytometry relative to control; format: functional; in short: as §3
Liver [9] = assay: Metabolic stability in human liver microsomes at 10 uM after 60 mins in presence of NADPH by fluorescence based HPLC analysis; format: ADME, microsome; details: 1 h
In short: (§5)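 Compound at 10 μM final in 0.1 M KH2PO4 pH 7.4 with 1.0 mg/mL pooled mixed-gender human liver microsomes, without or with 1 mM NADPH; buffer-only controls. Started with microsomes after 3-min equilibration and run at 37 °C for 0–60 min. Stopped with ice-cold acetonitrile, centrifuged, supernatant run on C18 HPLC with fluorescence detection (ex 344/em 493 nm). % remaining from peak area versus 0 min. Mean ± SD, n = 3–4.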

Jurkat [10] = assay: Cell cycle arrest in human Jurkat cells assessed as accumulation at G2/M phase at 100 nM after 24 hrs by propidium iodide staining based flow cytometry relative to control; format: functional; in short: as §3
HeLa [11] = assay: Cell cycle arrest in human HeLa cells assessed as reduction in S phase at 50 to 100 nM after 24 hrs by propidium iodide staining based flow cytometry relative to control; format: functional; in short: as §3
[12] = Metabolic stability in human liver microsomes assessed as parent compound remaining at 10 uM after 60 mins by fluorescence based HPLC analysis; format: ADME, microsome; details: read-out: Stability; in short: as §5
HeLa [13] = assay: Cell cycle arrest in human HeLa cells assessed as reduction in G1 phase at 50 to 100 nM after 24 hrs by propidium iodide staining based flow cytometry relative to control; format: functional; in short: as §3
Jurkat [14] = assay: Cell cycle arrest in human Jurkat cells assessed as accumulation at G2/M phase after 24 hrs by propidium iodide staining based flow cytometry; format: functional; in short: as §3
PBL [15] = assay: Antiproliferative activity against phytohematoaglutinin-stimulated human PBL after 72 hrs by MTT assay; format: cell-based
In short: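 Donor PBL isolated on a Lymphoprep gradient and rested overnight in RPMI-1640 with 10% FBS. Non-adherent cells resuspended at 5 × 10^5 cells/mL in growth medium with 2.5 μg/mL PHA. Graded compound concentrations added; viability by MTT at 72 h. Mean ± SEM of three separate experiments.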

HeLa [16] = assay: Induction of ROS generation in human HeLa cells at 10 to 100 nM after 24 to 48 hrs by H2-DCFDA staining based flow cytometry; format: functional, cell-based; in short: as §4
Liver [17] = assay: Drug metabolism in human liver microsomes assessed as 7-phenyl-3H-pyrrolo[3,2-f]quinolin-9(6H)-one formation at 10 uM after 60 mins by fluorescence based HPLC analysis; format: ADME, microsome; details: 1 h; in short: as §5
PBL [18] = assay: Antiproliferative activity against human PBL after 72 hrs by MTT assay; format: cell-based
In short: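 PBL from healthy donors separated on a Lymphoprep gradient, washed, and held overnight at 1.0 × 10^6 cells/mL in RPMI-1640 with 10% FBS. Non-adherent resting cells resuspended at 5 × 10^5 cells/mL without PHA. Graded compound concentrations for 72 h, then MTT. Mean ± SEM of three separate experiments.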

Liver [19] = assay: Drug level in human liver microsomes treated with 3-Benzoyl-7-phenyl-6H-pyrrolo[3,2-f]quinolin-9-one at 10 uM after 60 mins by fluorescence based HPLC analysis; format: ADME, microsome; details: 1 h; in short: as §5
HeLa [20] = assay: Cell cycle arrest in human HeLa cells assessed as accumulation at G2/M phase at 50 to 100 nM after 24 hrs by propidium iodide staining based flow cytometry; format: functional; in short: as §3
Jurkat [21] = assay: Cell cycle arrest in human Jurkat cells assessed as accumulation at G2/M phase at 50 to 100 nM after 24 hrs by propidium iodide staining based flow cytometry; format: functional; in short: as §3

Structure (SMILES)	GI50 (SEM cells) [µM]	GI50 (MCF7) [µM]	GI50 (MV4-11) [µM]	GI50 (THP-1) [µM]	GI50 (CCRF-CEM) [µM]	GI50 (RS4-11) [µM]	GI50 (Jurkat [1]) [µM]	GI50 (HT-29) [µM]	GI50 (A549) [µM]	GI50 (HeLa [2]) [µM]	GI50 (HL-60) [µM]	IC50 [3] [µM]	inhibition (Bos taurus) [%]	further results
CS(=O)(=O)N1CCc2cc3[nH]c(-c4ccccc4)cc(=O)c3cc21	> 10	> 10	> 10	> 10	> 10	> 10	> 10	> 10	> 10	7.64	> 10	–	–	–
Cc1ccc(S(=O)(=O)n2ccc3c4c(=O)cc(-c5ccccc5)[nH]c4ccc32)cc1	0.033	0.195	0.065	0.222	0.032	0.048	0.055	0.005	0.052	0.026	0.335	1.1	37	–
O=C(C1CC1)n1ccc2c3c(=O)cc(-c4ccccc4)[nH]c3ccc21	0.0004	0.005	0.019	0.074	0.017	0.0001	0.0003	0.001	0.009	0.0016	0.002	–	–	–
O=C(c1ccccc1)N1CCc2c1ccc1[nH]c(-c3ccccc3)cc(=O)c21	0.918	1.11	1.54	2.17	1.04	0.256	1.34	1.59	0.918	0.331	2.64	–	–	–
O=C(c1ccccc1)N1CCc2cc3[nH]c(-c4ccccc4)cc(=O)c3cc21	1.66	6.32	1.98	2.32	0.818	0.132	2.32	5.44	3.56	1.45	3.74	–	–	–
O=C(NC1CC1)n1ccc2c3c(=O)cc(-c4ccccc4)[nH]c3ccc21	0.011	0.096	0.085	0.066	0.092	0.027	0.145	0.255	0.171	0.212	0.155	2.2	18	–
O=C(c1ccccc1)n1ccc2c3c(=O)cc(-c4ccccc4)[nH]c3ccc21	0.0009	0.0002	0.002	0.005	0.012	0.0003	0.016	0.0001	0.01	0.0002	0.002	0.89	70	Selectivity Index [4]: 1000 - 2000; Activity (HeLa [5]): Dose-dependent effect; Activity (Jurkat [6]): Active; Selectivity Index [7]: 1000 - 2000; Activity (HeLa [8]): >50%; Stability (Liver [9]): Stable; Activity (Jurkat [10]): >50%; Activity (HeLa [11]): Active; remaining at 1 h, 10 µM [12]: > 60%; Activity (HeLa [13]): Active; Activity (Jurkat [14]): Dose-dependent effect; IC50 (PBL [15]): 15.2 µM; Activity (HeLa [16]): Active; Drug metabolism (Liver [17]): Metabolite_Detected; IC50 (PBL [18]): 28 µM
O=c1cc(-c2ccccc2)[nH]c2ccc3c(ccn3S(=O)(=O)c3ccc(C(F)(F)F)cc3)c12	0.033	0.005	0.086	0.042	0.032	0.147	0.081	0.023	0.063	0.022	0.039	2.4	29	–
O=c1cc(-c2ccccc2)[nH]c2ccc3[nH]ccc3c12	–	–	–	–	–	–	–	–	–	–	–	–	–	Drug metabolism (Liver [19]): Metabolite_Detected
CS(=O)(=O)N1CCc2c1ccc1[nH]c(-c3ccccc3)cc(=O)c21	0.271	0.521	0.352	0.071	0.235	0.035	0.372	0.623	0.451	0.563	0.291	–	–	–
CS(=O)(=O)n1ccc2c3c(=O)cc(-c4ccccc4)[nH]c3ccc21	0.023	0.152	0.049	0.092	0.042	0.018	0.034	0.007	0.003	0.036	0.215	1.2	42	Activity (Jurkat [6]): Active; Activity (HeLa [20]): Active; Activity (Jurkat [21]): Active; IC50 (PBL [15]): > 100 µM; Activity (HeLa [16]): Active; IC50 (PBL [18]): > 100 µM
O=c1cc(-c2ccccc2)[nH]c2ccc3c(c12)CCN3S(=O)(=O)c1ccc(C(F)(F)F)cc1	0.336	0.475	0.356	0.846	0.435	0.211	0.256	0.255	0.541	0.373	1.62	–	–	–

Reference: ChEMBL document CHEMBL3992497, “Synthesis, structure-activity relationships and biological evaluation of 7-phenyl-pyrroloquinolinone 3-amide derivatives as potent antimitotic agents” (Eur J Med Chem, 2017)
